Measurements as given in ChEMBL document CHEMBL2034972, “Synthesis, biological evaluation, and structure-activity relationships of N-benzoyl-2-hydroxybenzamides as agents active against P. falciparum (K1 strain), Trypanosomes, and Leishmania” (J Med Chem, 2012).
≈ marks a conversion by molar mass, not a printed value.

How the values were obtained:
[1] = Selectivity index, ratio of IC50 for rat L6 cells to IC50 for intracellular amastigote stage of Trypanosoma cruzi Tulahuen C2C4; type: toxicity, cell-based; settings: read-out: Ratio IC50
Summary of the method: (§1)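 Selectivity index is calculated as the L6 myoblast IC50 divided by the IC50 against the respective parasite. Both IC50s are in µg/mL and are means of two independent determinations.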

Plasmodium falciparum = experiment: Antimalarial activity against chloroquine and pyrimethamine-resistant Plasmodium falciparum […] assessed as [3H]-hypoxanthine incorporation after 48 hrs by liquid scintillation counting; type: functional, organism-based
Summary of the method: (§2)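 In vitro screens of parasites and host cells: T. b. rhodesiense STIB900 trypomastigotes, T. cruzi Tulahuen C4 intracellular amastigotes, L. donovani MHOM-ET-67/L82 axenic amastigotes, P. falciparum K1 erythrocytic stage, and L6 rat skeletal myoblasts […] for toxicity. […] Values are means of two independent determinations.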

[2] = Selectivity index, ratio of IC50 for rat L6 cells to IC50 for axenic amastigote stage of Leishmania donovani MHOM/ET/67/L82; type: toxicity, cell-based; settings: read-out: Ratio IC50; summary of the method: as §1
Trypanosoma cruzi = experiment: Antitrypanosomal activity against intracellular amastigote stage of Trypanosoma cruzi Tulahuen C2C4 infected in rat L6 cells after 96 hrs by spectrophotometric analysis; type: functional, organism-based; settings: Tulahuen C2C4, L6, 96 h
Summary of the method: (§3)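 In vitro screens of parasites and host cells: T. b. rhodesiense STIB900 trypomastigotes, T. cruzi Tulahuen C4 intracellular amastigotes, L. donovani MHOM-ET-67/L82 axenic amastigotes, P. falciparum K1 erythrocytic stage, and L6 rat skeletal myoblasts […] for toxicity. Values are means of two independent determinations.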

L6 = experiment: Cytotoxicity against rat L6 cells after 72 hrs by alamar blue assay; type: cell-based; settings: L6, 72 h; summary of the method: as §2
[3] = system: Trypanosoma brucei rhodesiense; experiment: Antitrypanosomal activity against trypomastigotes of Trypanosoma brucei rhodesiense […] after 72 hrs by alamar blue assay; type: functional, organism-based; settings: STIB 900, L6, 72 h; summary of the method: as §2
[4] = Selectivity index, ratio of IC50 for rat L6 cells to IC50 for trypomastigotes of Trypanosoma brucei rhodesiense STIB 900; type: toxicity, cell-based; settings: read-out: Ratio IC50; summary of the method: as §1
Leishmania donovani = experiment: Antileishmanial activity against axenic amastigote stage of Leishmania donovani […] after 72 hrs by alamar blue assay; type: functional, organism-based; settings: MHOM/ET/67/L82, L6, 72 h; summary of the method: as §3
[5] = Selectivity index, ratio of IC50 for rat L6 cells to IC50 for chloroquine and pyrimethamine-resistant Plasmodium falciparum K1; type: toxicity, cell-based; settings: read-out: Ratio IC50; summary of the method: as §1

Row | Structure (SMILES) | selectivity ratio [1] | IC50 (Plasmodium falciparum) | selectivity ratio [2] | IC50 (Trypanosoma cruzi) | IC50 (L6) | IC50 [3] | selectivity ratio [4] | IC50 (Leishmania donovani) | selectivity ratio [5]
1 | CCc1ccc(C(=O)N(C)C(=O)c2ccccc2O)cc1 | 0.33 | 28 µg/mL (≈ 98.8 µM) | 1 | 29 µg/mL (≈ 102 µM) | 9.4 µg/mL (≈ 33.2 µM) | > 100 µg/mL | < 0.094 | 9.1 µg/mL (≈ 32.1 µM) | 0.33
2 | Cc1ccc(C(=O)NC(=O)c2ccccc2O)cc1 | 1.2 | 1.4 µg/mL (≈ 5.48 µM) | 14 | 38 µg/mL (≈ 149 µM) | 46 µg/mL (≈ 180 µM) | > 100 µg/mL | < 0.46 | 3.2 µg/mL (≈ 12.5 µM) | 33
3 | N#Cc1ccc(C(=O)NC(=O)c2ccccc2O)cc1 | 0.55 | 14 µg/mL (≈ 52.6 µM) | 4.7 | 100 µg/mL (≈ 376 µM) | 55 µg/mL (≈ 207 µM) | > 100 µg/mL | < 0.55 | 12 µg/mL (≈ 45.1 µM) | 3.9
4 | CCCCOc1ccc(C(=O)NC(=O)c2ccccc2O)cc1 | 1.2 | 0.26 µg/mL (≈ 0.83 µM) | 14 | 11 µg/mL (≈ 35.1 µM) | 13 µg/mL (≈ 41.5 µM) | 55 µg/mL (≈ 176 µM) | 0.23 | 0.94 µg/mL (≈ 3 µM) | 50
5 | CCc1ccc(NC(=O)Nc2ccccc2O)cc1 | 1.4 | 2.1 µg/mL (≈ 8.19 µM) | 2.6 | 7 µg/mL (≈ 27.3 µM) | 9.6 µg/mL (≈ 37.5 µM) | 18 µg/mL (≈ 70.2 µM) | 0.54 | 3.7 µg/mL (≈ 14.4 µM) | 4.6
6 | Cc1occc1C(=O)NC(=O)c1ccccc1O | 0.44 | 4.7 µg/mL (≈ 19.2 µM) | 7.8 | 36 µg/mL (≈ 147 µM) | 16 µg/mL (≈ 65.2 µM) | 48 µg/mL (≈ 196 µM) | 0.33 | 2 µg/mL (≈ 8.16 µM) | 3.4
7 | O=C(NC(=O)c1ccccc1O)c1ccc(OC(F)(F)F)cc1 | – | 22 µg/mL (≈ 67.6 µM) | – | 72 µg/mL (≈ 221 µM) | 84 µg/mL (≈ 258 µM) | 65 µg/mL (≈ 200 µM) | – | 5.3 µg/mL (≈ 16.3 µM) | –
8 | CCc1ccc(NC(=O)CC(=O)Nc2ccccc2O)cc1 | 0.76 | 12 µg/mL (≈ 40.2 µM) | 1.2 | 20 µg/mL (≈ 67 µM) | 16 µg/mL (≈ 53.6 µM) | 35 µg/mL (≈ 117 µM) | 0.44 | 13 µg/mL (≈ 43.6 µM) | 1.3
9 | O=C(NC(=O)c1ccccc1O)c1ccc(C(F)(F)F)cc1 | – | 3.8 µg/mL (≈ 12.3 µM) | – | 50 µg/mL (≈ 162 µM) | 13 µg/mL (≈ 42 µM) | 70 µg/mL (≈ 226 µM) | – | 0.57 µg/mL (≈ 1.84 µM) | –
10 | COc1cc(C(=O)NC(=O)c2ccccc2O)cc(OC)c1OC | 0.51 | 0.78 µg/mL (≈ 2.35 µM) | 6.5 | 40 µg/mL (≈ 121 µM) | 21 µg/mL (≈ 63.4 µM) | 79 µg/mL (≈ 238 µM) | 0.26 | 3.2 µg/mL (≈ 9.66 µM) | 26
11 | CCc1ccc(C(=O)NNC(=O)c2ccccc2O)cc1 | 2.2 | 27 µg/mL (≈ 95 µM) | 0.77 | 2.2 µg/mL (≈ 7.74 µM) | 4.8 µg/mL (≈ 16.9 µM) | 17 µg/mL (≈ 59.8 µM) | 0.28 | 6.2 µg/mL (≈ 21.8 µM) | 0.18
12 | O=C(NC(=O)c1ccc(Cl)cc1Cl)c1ccccc1O | 1.1 | 14 µg/mL (≈ 45.1 µM) | 5.5 | 58 µg/mL (≈ 187 µM) | 62 µg/mL (≈ 200 µM) | > 100 µg/mL | < 0.62 | 11 µg/mL (≈ 35.5 µM) | 4.4
13 | O=C(NC(=O)c1ccccc1O)c1ccc2ccccc2c1 | 2.4 | 0.22 µg/mL (≈ 0.755 µM) | 20 | 8.5 µg/mL (≈ 29.2 µM) | 21 µg/mL (≈ 72.1 µM) | 26 µg/mL (≈ 89.3 µM) | 0.78 | 1 µg/mL (≈ 3.43 µM) | 94
14 | CCc1ccc(-c2noc(-c3ccccc3O)n2)cc1 | > 2.6 | 27 µg/mL (≈ 101 µM) | > 1 | 39 µg/mL (≈ 146 µM) | > 100 µg/mL | 61 µg/mL (≈ 229 µM) | > 1.6 | – | > 3.7
15 | Nc1ccc(C(=O)NC(=O)c2ccccc2O)cc1 | 0.98 | 3.9 µg/mL (≈ 15.2 µM) | 5 | 40 µg/mL (≈ 156 µM) | 39 µg/mL (≈ 152 µM) | 46 µg/mL (≈ 180 µM) | 0.84 | 7.8 µg/mL (≈ 30.4 µM) | 10
16 | CC(C)(C)c1ccc(C(=O)NC(=O)c2ccccc2O)cc1 | 0.38 | 0.029 µg/mL (≈ 0.0975 µM) | 17 | 6 µg/mL (≈ 20.2 µM) | 2.3 µg/mL (≈ 7.73 µM) | 61 µg/mL (≈ 205 µM) | 0.038 | 0.14 µg/mL (≈ 0.471 µM) | 80
